From PubChem BioAssay
Only some compounds are listed: those with a hit (about 3.9% of all), similar ones and a draw of the others.
Jurkat NFkB inh – inhibitors of induced NF-kB luciferase reporter, primary screen, TCR NF-kB activation inhibitor project, cell-based, luminescence, uHTS; inhibition, % at 4 µM; 330,000 compounds, 0.53% hits; Jurkat, PMA/ionomycin-induced NF-kB luciferase reporter; in the data active = inhibition above about 50%
697 NFkB inh – inhibitors of PMA/ionomycin-induced NF-kB reporter, 697 cells, primary screen, B-cell NF-kB inhibitor project, cell-based, luminescence, uHTS; 697 B-cell NF-kB luciferase reporter, 16 h; inhibition, % at 4 µM; 330,000 compounds, 0.33% hits; AID 435022, 2010; in the data active = inhibition above about 35%
XBP1 UPR activ – activators of adaptive XBP1 UPR arm, primary screen, cell-based, CHO-XBP1 luciferase reporter, luminescence, uHTS; IRE1-XBP1 UPR activation; percent of tunicamycin response, DMSO as zero; activation, % at 20 µM; 330,000 compounds, 0.33% hits; AID 463104, 2010;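 active = versus positive control, 20 µM dose yields 30% or more activation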;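 also: 100% = tunicamycin at 10 µg/mL and 0% = DMSO only wells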
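Material: CHO cell line with stable XBP1 luciferase reporter; buffer or medium: F12 medium containing 10% fetal bovine serum; compound: single point, 20 µM final compound, 1% DMSO; incubation: 6 h treatment, 37 °C; measured by: glow luminescence from Steady-Glo reagent; evaluation: activation, % of tunicamycin; control set: tunicamycin high, DMSO low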
Gli-Sufu antag – Gli-Sufu pathway antagonists, primary screen, luciferase luminescence, Sufu-KO-LIGHT cells, uHTS; inhibition, % at 5 µM; 340,000 compounds, 0.74% hits; AID 588413, 2011; Sufu-KO-LIGHT fibroblasts, Gli luciferase reporter luminescence;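 active = inhibition above about 55%, limit read from the data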;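 also: 0% = DMSO-treated cells and 100% = wells with medium but no cells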
UPR CHOP act – activators of apoptotic CHOP UPR arm, primary screen, cell-based, CHO-CHOP luciferase reporter, luminescence, uHTS | 330,000 compounds, 0.34% hits | AID 449763, 2010 | activation, % at 10 µM | UPR activation; percent of tunicamycin response over DMSO baseline;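 active = at 10 µM dose, activation of 40% or more, normalized to positive control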;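 also: 100% = tunicamycin at 10 µg/mL and 0% = DMSO alone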
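Test system: CHO CHOP reporter cells. Input: 500 CHO-CHOP cells per well. Medium: F12 with 10% FBS. Technique: luciferase luminescence. Measure: percent activation relative to tunicamycin control. Dosing: 10 µM compound, 0.5% DMSO. Timing: 16-18 h cell attachment, then 6 h compound exposure, 37 °C.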
CHOP inhibitor – inhibitors of CHOP promoter induction, primary screen, cell-based, unfolded protein response, luciferase reporter | CHO-K1 CHOP-promoter luciferase, tunicamycin-induced, 15-18 h | inhibition, % at 10 µM | 220,000 compounds, 3.8% hits | AID 2732, 2010;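 active = compounds that reduced the stress-induced luciferase reporter signal by more than about 70% of percent inhibition, limit read from the data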;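 also: 0% = tunicamycin plus vehicle and 100% = wells without tunicamycin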
CHOP inh conf – retest of CHOP induction inhibitors, confirmation, cell-based. shares compounds with CHOP inhibitor. CHO-CHOP promoter luciferase reporter, tunicamycin-induced, luminescence. inhibition, % at 10 µM. 2,100 compounds, 45% hits. AID 504437, 2011;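 active = mean of three repeat readings of reporter signal inhibition above a set limit, cut at about 70% in these data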;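 also: 0% = tunicamycin plus vehicle and 100% = wells lacking tunicamycin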
Jurkat NFkB conf – PMA/ionomycin-induced NF-kB reporter inhibitors, Jurkat retest, confirmation, T-cell NF-kB inhibitor project, cell-based, luminescence, single concentration; shares compounds with Jurkat NFkB inh; Jurkat NF-kB luciferase, 16 h; inhibition, % at 4 µM; 2,700 compounds, 27% hits;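 active = inhibition reaching about 45% at 4 µM in either replicate, limit read from the data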;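 also: plate controls were PMA/ionomycin stimulated DMSO wells for no effect and unstimulated DMSO wells for full effect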
UPR CHOP confirm – activators of apoptotic CHOP UPR arm, confirmation, cell-based, CHO-CHOP luciferase reporter, single concentration; shares compounds with UPR CHOP act; CHO-CHOP cells, CHOP-luciferase reporter luminescence; percent of tunicamycin response, DMSO as zero; activation, % at 10 µM; 1,000 compounds, 64% hits; in the data active = activation above about 33%;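 also: 0% = DMSO wells and 100% = tunicamycin 10 µg/mL wells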
UPR XBP1 confirm – IRE1-XBP1 UPR arm activators, confirmation, cell-based, CHO-XBP1 luciferase reporter, luminescence, single concentration; shares compounds with XBP1 UPR activ; activation, % at 20 µM; 1,000 compounds, 63% hits;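 active = reporter signal at least 30% of the positive control's activation in two or more of four replicate wells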;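 also: plate controls were DMSO negative control for no effect and tunicamycin 10 µg/mL positive control for full effect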
Numbers without * were called inactive.

How did CCOc1ccc(C(=O)Nc2ccc(NC(=O)c3ccco3)c(Cl)c2)cc1Cl do in these assays?
Jurkat NFkB inh: -7; 697 NFkB inh: 5; XBP1 UPR activ: 48*; Gli-Sufu antag: -21; UPR CHOP act: 13; CHOP inhibitor: 101*; CHOP inh conf: 60; UPR XBP1 confirm: 120*

Results for COc1cccc(/C=N/NC(=O)c2cccc([N+](=O)[O-])c2)c1OS(=O)(=O)c1ccccc1 ?
Jurkat NFkB inh: -6; 697 NFkB inh: 12; XBP1 UPR activ: -1; Gli-Sufu antag: 1; UPR CHOP act: -1; CHOP inhibitor: -8

Results for CCOC(=O)c1c(C)[nH]c(C(=O)OCC(=O)Nc2cc(C)ccc2OC)c1C ?
Jurkat NFkB inh: -6; 697 NFkB inh: -25; XBP1 UPR activ: 2; Gli-Sufu antag: 6; UPR CHOP act: 0; CHOP inhibitor: 14

Results for CCOc1ccc(/C=C/C(O)=C2/C(=O)NC3(C)CC2c2ccccc2O3)cc1OC (configuration not stated) ?
Jurkat NFkB inh: 64*; 697 NFkB inh: -8; XBP1 UPR activ: 41*; Gli-Sufu antag: 12; UPR CHOP act: 46*; CHOP inhibitor: 96*; CHOP inh conf: 64; Jurkat NFkB conf: -15; UPR CHOP confirm: 19; UPR XBP1 confirm: 46*

Results for CC(=O)NCc1ccc(C(=O)CCl)cc1 ?
Jurkat NFkB inh: -2; 697 NFkB inh: 20; XBP1 UPR activ: -3; Gli-Sufu antag: -11; UPR CHOP act: 113*; CHOP inhibitor: 106*; CHOP inh conf: -3; UPR CHOP confirm: -10

What do the screens show for `O=[N+]([O-])c1cc(-c2ncccn2)c([N+](=O)[O-])s1`?
Jurkat NFkB inh: -3; 697 NFkB inh: 0; XBP1 UPR activ: -5; Gli-Sufu antag: 22; UPR CHOP act: 73*; CHOP inhibitor: 109*; CHOP inh conf: -112; UPR CHOP confirm: 164*

What do the screens show for `COc1cc(/C=N/N=C(\N)c2nonc2N)cc(OC)c1O`?
Jurkat NFkB inh: -5; 697 NFkB inh: 11; XBP1 UPR activ: 2; Gli-Sufu antag: 2; UPR CHOP act: 4; CHOP inhibitor: -16

Results for Oc1cccc(-c2nc3c4c(ncn3n2)-c2ccccc2CC42CCCC2)c1 ?
Jurkat NFkB inh: 0; 697 NFkB inh: -10; XBP1 UPR activ: 31*; Gli-Sufu antag: 5; UPR CHOP act: 5; CHOP inhibitor: 100*; CHOP inh conf: 83*; UPR XBP1 confirm: 50*

How did Cc1cccc(N2CCN(C(=S)Nc3ccc4nc(N5CCN(C)CC5)cc(C)c4c3)CC2C)c1 (configuration not stated) do in these assays?
Jurkat NFkB inh: 7; 697 NFkB inh: 6; XBP1 UPR activ: 62*; Gli-Sufu antag: 11; UPR CHOP act: 8; CHOP inhibitor: 106*; CHOP inh conf: -14; UPR XBP1 confirm: 47*

Results for COc1ccc(CNC[C@@H](CCCCN(C)Cc2ccc(OC)cc2)N2C[C@H](c3ccccc3)N(CCc3ccc(Cl)c(Cl)c3)C(=O)C2=O)cc1 ?
Jurkat NFkB inh: 2; 697 NFkB inh: 14; XBP1 UPR activ: 13; Gli-Sufu antag: -18; UPR CHOP act: 134*; CHOP inhibitor: 105*; CHOP inh conf: -131; UPR CHOP confirm: 147*

What do the screens show for `CC(C)n1cc(CN2CCC(Oc3ccc(C(=O)N4CCCCC4)cc3)CC2)cn1`?
Jurkat NFkB inh: 0; 697 NFkB inh: 19; XBP1 UPR activ: -1; Gli-Sufu antag: 11; UPR CHOP act: -1

Results for Cc1nc([N+](=O)[O-])c(Br)n1CC(=O)c1ccc2ccccc2c1 ?
Jurkat NFkB inh: 15; 697 NFkB inh: 12; XBP1 UPR activ: 2; Gli-Sufu antag: -11; UPR CHOP act: 144*; CHOP inhibitor: 103*; CHOP inh conf: -130; UPR CHOP confirm: 104*

Results for COc1ccc2c(c1)C(O)C(CO)C(C(=O)O)C2 (configuration not stated) ?
Gli-Sufu antag: -1

How did COc1cc(OC)cc(C(=O)NNC(=O)CNC(=O)c2cccs2)c1 do in these assays?
Jurkat NFkB inh: 4; 697 NFkB inh: 2; XBP1 UPR activ: -2; Gli-Sufu antag: 3; UPR CHOP act: 1

Results for Cc1ccc(-c2nn(-c3ccccc3)cc2C=C2C(=O)CC(C)(C)CC2=O)cc1 ?
Jurkat NFkB inh: -35; 697 NFkB inh: -50; XBP1 UPR activ: 13; Gli-Sufu antag: -44; UPR CHOP act: 48*; CHOP inhibitor: 98*; CHOP inh conf: -9; UPR CHOP confirm: 206*

What do the screens show for `COc1ccc2c(C(=O)c3ccc(C)cc3)n(CCCC(N)=O)[n+]([O-])c2c1`?
Jurkat NFkB inh: 3; 697 NFkB inh: 7; XBP1 UPR activ: 1; Gli-Sufu antag: -6; UPR CHOP act: 4

Results for Cc1cccc(C)c1NC(=O)COC(=O)CN1C(=O)C2CCCCC2C1=O (configuration not stated) ?
Jurkat NFkB inh: -4; 697 NFkB inh: 17; XBP1 UPR activ: -1; Gli-Sufu antag: 0; UPR CHOP act: -2
